Measured values: ChEMBL document CHEMBL1122281, “Synthesis and antifilarial activity of N-[4-[[4-alkoxy-3-[(dialkylamino)methyl]phenyl]amino]- 2-pyrimidinyl]-N'-phenylguanidines” (J Med Chem, 1983)

What was measured:
[1] = system: Litomosoides carinii; assay: Antifilarial activity against Litomosoides carinii infections in the Jird at dose 6.25 mg/kg administered subcutaneously; format: functional; settings: route subcutaneous
How it was run: (§1)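 L. carinii-infected jirds were dosed. Survivors were killed 55–70 days after the first dose, and the pleural and peritoneal cavities were searched for adult worms. Live worms at autopsy were scored as a percentage relative to sham-dosed controls. Adult worm reduction above 60% was the activity criterion.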

[2] = system: Litomosoides carinii; assay: Antifilarial activity against Litomosoides carinii infections in the Jird at dose 25 mg/kg administered subcutaneously; format: functional; settings: route subcutaneous; how it was run: as §1
[3] = system: Litomosoides carinii; assay: Antifilarial activity against Litomosoides carinii infections in the Jird at dose 1.56 mg/kg administered subcutaneously; format: functional; settings: route subcutaneous; how it was run: as §1
[4] = system: Litomosoides carinii; assay: Antifilarial activity against Litomosoides carinii infections in the Jird at dose 50 mg/kg administered orally; format: functional; settings: route oral; how it was run: as §1
[5] = system: Litomosoides carinii; assay: Antifilarial activity against Litomosoides carinii infections in the Jird at dose 12 mg/kg administered orally; format: functional; settings: route oral; how it was run: as §1
[6] = system: Litomosoides carinii; assay: Antifilarial activity against infections of Litomosoides carinii in the Jird by oral route(dose (mg/kg) is given in parentheses); format: functional; how it was run: as §1
[7] = system: Litomosoides carinii; assay: (§2) Antifilarial activity against Litomosoides carinii infections in the Jird at dose 100 mg/kg administered subcutaneously; format: functional; settings: route subcutaneous; how it was run: as §1
[8] = system: Litomosoides carinii; assay: Antifilarial activity against Litomosoides carinii infections in the Jird at dose 0.5 mg/kg administered orally; format: functional; settings: route oral; how it was run: as §1
[9] = system: Litomosoides carinii; assay: Antifilarial activity against Litomosoides carinii infections in the Jird at dose 3 mg/kg administered orally; format: functional; settings: route oral; how it was run: as §1
[10] = system: Litomosoides carinii; assay: Antifilarial activity against Litomosoides carinii infections in the Jird at dose 25 mg/kg administered orally; format: functional; settings: route oral; how it was run: as §1
[11] = system: Litomosoides carinii; assay: Antifilarial activity against Litomosoides carinii infections in the Jird at dose 100 mg/kg administered orally; format: functional; settings: route oral; how it was run: as §1
[12] = Antifilarial activity against Litomosoides carinii infections in the Jird at dose 100 mg/kg administered subcutaneously; two or more animals died prematurely considered to be drug toxicity.; format: organism-based, Meriones unguiculatus; design: dose 100 mg/kg, route subcutaneous; settings: gerbil, in vivo, sc
How it was run: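 Jirds infected with Litomosoides carinii. Surviving animals killed 55–70 days after first drug dose; pleural and peritoneal cavities searched for adult worms. Live worm count at autopsy scored as percentage relative to sham-dosed controls. Activity criterion: adult worm reduction exceeding 60%.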

[13] = system: Litomosoides carinii; assay: Antifilarial activity against Litomosoides carinii infections in the Jird at dose 400 mg/kg administered subcutaneously; format: functional; settings: route subcutaneous; how it was run: as §1
[14] = system: Litomosoides carinii; assay: Antifilarial activity against Litomosoides carinii infections in the Jird at dose 400 mg/kg administered orally; format: functional; settings: route oral; how it was run: as §1
[15] = system: Litomosoides carinii; assay: Antifilarial activity against Litomosoides carinii infections in the Jird at dose 200 mg/kg administered orally; format: functional; settings: route oral; how it was run: as §1
[16] = system: Litomosoides carinii; assay: Antifilarial activity against Litomosoides carinii infections in the Jird at dose 100 mg/kg administered subcutaneously; settings: route subcutaneous
[17] = system: Litomosoides carinii; assay: as §2; format: functional; settings: route subcutaneous; how it was run: as §1; remark: listed apart in the source
[18] = system: Litomosoides carinii; assay: Antifilarial activity against Litomosoides carinii infections in the Jird at dose 50 mg/kg administered subcutaneously; format: functional; settings: route subcutaneous; how it was run: as §1
[19] = system: Litomosoides carinii; assay: Antifilarial activity against Litomosoides carinii infections in the Jird at dose 200 mg/kg administered subcutaneously; format: functional; settings: route subcutaneous; how it was run: as §1
[20] = system: Litomosoides carinii; assay: Antifilarial activity against Litomosoides carinii infections in the Jird at dose 6 mg/kg administered subcutaneously; format: functional; settings: route subcutaneous; how it was run: as §1
[21] = system: Litomosoides carinii; assay: Antifilarial activity against Litomosoides carinii infections in the Jird at dose 600 mg/kg administered orally; format: functional; settings: route oral; how it was run: as §1

In the case of COC(=O)Nc1nc2cc(C(=O)c3ccccc3)ccc2[nH]1 [MEBENDAZOLE], the “Reduction of live worms” value [1] is reported as 100%, the “Reduction of live worms” value [2] is reported as 100% and the “Reduction of live worms” value [3] is reported as 97%.

With CCN(CC)Cc1cc(Nc2cc(C(F)(F)F)nc(/N=C(\N)Nc3ccccc3)n2)ccc1OC the “Reduction of live worms” value [4] was 100% and the “Reduction of live worms” value [5] was 38%.

With Cc1ccc(C(=O)Nc2ccc(S(=O)(=O)O)c3cc(S(=O)(=O)O)cc(S(=O)(=O)O)c23)cc1NC(=O)c1cccc(NC(=O)Nc2cccc(C(=O)Nc3cc(C(=O)Nc4ccc(S(=O)(=O)O)c5cc(S(=O)(=O)O)cc(S(=O)(=O)O)c45)ccc3C)c2)c1 [SURAMIN] the “Reduction of live worms” value [6] was 98%.

With CCN(CC)Cc1cc(Nc2cc(C(F)(F)F)nc(/N=C(\N)Nc3ccccc3)n2)ccc1O the “Reduction of live worms” value [4] was 100% and the “Reduction of live worms” value [5] was 47%.

For CCN(C)Cc1cc(Nc2cc(C(F)(F)F)nc(/N=C(\N)Nc3ccc(Cl)c(Cl)c3)n2)ccc1O, the “Reduction of live worms” value [7] was 100%, the “Reduction of live worms” value [2] was 100% and the “Reduction of live worms” value [8] was 100%. The “Reduction of live worms” value [9] was 97% and the “Reduction of live worms” value [10] was 100%.

In the case of CCN(CC)Cc1cc(Nc2cc(C(F)(F)F)nc(/N=C(\N)Nc3ccc(C(F)(F)F)cc3)n2)ccc1O, the “Reduction of live worms” value [7] is reported as 100%, the “Reduction of live worms” value [8] is reported as 22% and the “Reduction of live worms” value [9] is reported as 98%. For the same compound, the “Reduction of live worms” value [11] was 100% and the “Reduction of live worms” value [10] was 100%.

For CN1CCN(Cc2cc(Nc3cc(C(F)(F)F)nc(/N=C(\N)Nc4ccc(Cl)c(Cl)c4)n3)ccc2O)CC1, the Animals dead [12] was over 2, the “Reduction of live worms” value [13] was 99% and the “Reduction of live worms” value [14] was 100%. For the same compound, the “Reduction of live worms” value [9] was 0%, the “Reduction of live worms” value [11] was 100% and the “Reduction of live worms” value [10] was 100%. For the same compound, the “Reduction of live worms” value [15] was 100%.

In the case of CCOc1ccc(Nc2nc(/N=C(\N)Nc3ccc(Cl)c(Cl)c3)nc3c2CCCC3)cc1CN(CC)CC, the Animals dead [12] is reported as over 2, the “Reduction of live worms” value [16] is reported as 0% and the “Reduction of live worms” value [10] is reported as 54%.

With CCN(CC)Cc1cc(Nc2cc(C)nc(/N=C(\N)Nc3cc(Cl)cc(Cl)c3)n2)ccc1O the Animals dead [12] was over 2, the “Reduction of live worms” value [7] was 68% and the “Reduction of live worms” value [17] was 0%.

In the case of COc1ccc(Nc2cc(C(F)(F)F)nc(/N=C(\N)Nc3ccc(Cl)c(Cl)c3)n2)cc1CN(C)C, the Animals dead [12] is reported as over 2, the “Reduction of live worms” value [7] is reported as 100% and the “Reduction of live worms” value [9] is reported as 100%. The “Reduction of live worms” value [11] was 100% and the “Reduction of live worms” value [10] was 100%.

For CN1CCN(Cc2cc(Nc3cc(C(F)(F)F)nc(/N=C(\N)Nc4ccccc4)n3)ccc2O)CC1, the “Reduction of live worms” value [4] was 78%, the “Reduction of live worms” value [5] was 0% and the “Reduction of live worms” value [11] was 91%.

For CN(C)Cc1cc(Nc2cc(C(F)(F)F)nc(/N=C(\N)Nc3ccc(Cl)c(Cl)c3)n2)ccc1O, the “Reduction of live worms” value [8] was 100%, the “Reduction of live worms” value [9] was 90% and the “Reduction of live worms” value [11] was 100%. For the same compound, the “Reduction of live worms” value [10] was 100%.

With CCN(CC)C(=O)N1CCN(C)CC1 [DIETHYLCARBAMAZINE] the “Reduction of live worms” value [18] was 89% and the “Reduction of live worms” value [7] was 100%.

In the case of CN1CCN(Cc2cc(Nc3cc(C(F)(F)F)nc(/N=C(\N)Nc4ccc(C(F)(F)F)cc4)n3)ccc2O)CC1, the “Reduction of live worms” value [9] is reported as 5%, the “Reduction of live worms” value [11] is reported as 100% and the “Reduction of live worms” value [10] is reported as 40%. The “Reduction of live worms” value [19] was 96%.

For CN1CCN(Cc2cc(Nc3cc(C(F)(F)F)nc(/N=C(\N)Nc4ccc(Cl)cc4)n3)ccc2O)CC1, the “Reduction of live worms” value [4] was 98% and the “Reduction of live worms” value [5] was 38%.

In the case of CCN(CC)Cc1cc(Nc2ccnc3cc(Cl)ccc23)ccc1O.Cl, the “Reduction of live worms” value [7] is reported as 100%, the “Reduction of live worms” value [2] is reported as 61% and the “Reduction of live worms” value [11] is reported as 72%. For the same compound, the “Reduction of live worms” value [10] was 71%.

For CCNCc1cc(Nc2cc(C(F)(F)F)nc(/N=C(\N)Nc3ccc(Cl)c(Cl)c3)n2)ccc1O, the “Reduction of live worms” value [7] was 100%, the “Reduction of live worms” value [2] was 100% and the “Reduction of live worms” value [8] was 97%. For the same compound, the “Reduction of live worms” value [9] was 97% and the “Reduction of live worms” value [10] was 100%.

For N/C(=N\c1ccc(Cl)cc1)Nc1nc(Nc2ccc(O)c(CN3CCCC3)c2)cc(C(F)(F)F)n1, the “Reduction of live worms” value [4] was 100% and the “Reduction of live worms” value [5] was 87%.

For CCNCc1cc(Nc2cc(C(F)(F)F)nc(/N=C(\N)Nc3ccc(Cl)cc3)n2)ccc1OC, the Animals dead [12] was over 2, the “Reduction of live worms” value [2] was 100% and the “Reduction of live worms” value [20] was 92%. For the same compound, the “Reduction of live worms” value [9] was 81%, the “Reduction of live worms” value [11] was 100% and the Reduction of live worms [10] was 94%.

In the case of COc1ccc(Nc2cc(C(F)(F)F)nc(/N=C(\N)Nc3ccc(Cl)cc3)n2)cc1CN1CCCC1, the “Reduction of live worms” value [4] is reported as 100%, the “Reduction of live worms” value [5] is reported as 100% and the “Reduction of live worms” value [8] is reported as 100%. The “Reduction of live worms” value [9] was 99%.

With CCNCc1cc(Nc2nc(/N=C(\N)Nc3ccc(Cl)c(Cl)c3)nc3c2CCCC3)ccc1OC the Animals dead [12] was over 2 and the “Reduction of live worms” value [2] was 69%.

In the case of CCN(CC)Cc1cc(Nc2cc(C(F)(F)F)nc(/N=C(\N)Nc3ccc(Cl)cc3)n2)ccc1O, the “Reduction of live worms” value [4] is reported as 100%, the “Reduction of live worms” value [5] is reported as 100% and the “Reduction of live worms” value [8] is reported as 100%. For the same compound, the “Reduction of live worms” value [9] was 100%.

With CCN(CC)Cc1cc(Nc2cc(C(F)(F)F)nc(/N=C(\N)Nc3ccc(Cl)c(Cl)c3)n2)ccc1OC the “Reduction of live worms” value [7] was 100%, the “Reduction of live worms” value [2] was 100% and the “Reduction of live worms” value [9] was 100%. For the same compound, the “Reduction of live worms” value [10] was 100%.

With CCCCN(CC)CCNc1cc(C)nc(/N=C(\N)Nc2ccc(Cl)c(Cl)c2)n1 the “Reduction of live worms” value [21] was 66%.
